The text below walks through data of publication PMC3195516 (Synthesis, 2010).

Read-outs that look alike come from different tables or passages of the source.

Assay [1] concerns L1210 cells. The assay can be described thus: L1210 cell growth inhibition. In kind it is cell-based, Murine. In short, it runs like this: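 L1210 cells were kept in logarithmic-phase suspension in RPMI-1640 with 10% fetal bovine serum, 2% HEPES-MOPS buffer, 1 mM L-glutamine and 1 mM aminoguanidine at 37 °C under 5% CO₂. Cultures at 0.5–1.0 × 10⁵ cells/mL were treated, reseeded and incubated, then counted. IC50 is the concentration that reduces growth to 50% of control after the set exposure.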

For assay [2], the system named is L1210 cells. Particulars: cultured L1210 cells; cited from earlier work.
The mark [3] stands for this setting: read-out: IC50 (µM) 48 h, L1210 cells, 48 h exposure.
The mark [4] stands for this setting: read-out: IC50 (µM) 96 h, L1210 cells, 96 h exposure.
[5] abbreviates: Mus musculus, L1210, 48 h, read-out: IC50 (µM) 48 h.
Setting [6] is: Mus musculus, L1210, 96 h, read-out: IC50 (µM) 96 h.

By IC50 is commonly meant the concentration that gives 50% inhibition. On to `CCOC(=O)[C@@]1(C)CSC(c2ccc(OC(=O)c3ccc(CNCCCNCCCN)cc3)cc2O)=N1` [NSPDBn-(S)-4′-(HO)-DADFT-EE (7), ethyl (S)-4,5-dihydro-2-[2-hydroxy-4-[4-(9-amino-2,6-diazanonyl)benzoyloxy]]-4-methyl-4-thiazolecarboxylate], for which the IC50 in the assay on L1210 cells [1] (setting [3]) is 1.8 µM; with L1210 cells [1] (setting [4]), 2.1 µM.

In the case of `C[C@]1(C(=O)O)CSC(c2ccc(OCCCCNCCCNCCCN)cc2O)=N1` [NSPD-(S)-4′-(HO)-DADFT (4), (S)-4,5-dihydro-2-[2-hydroxy-4-(12-amino-5,9-diazadodecyloxy)phenyl]-4-methyl-4-thiazolecarboxylic acid], the IC50 in the assay with L1210 cells [1] (setting [5]) and with L1210 cells [1] (setting [6]) was 40 µM in each case.

Take `C[C@]1(C(=O)O)CSC(c2ccc(O)cc2O)=N1` [(S)-4′-(HO)-DADFT (6), (S)-2-(2,4-dihydroxyphenyl)-4,5-dihydro-4-methyl-4-thiazolecarboxylic acid]: the IC50 with L1210 cells [1] (setting [5]) turned out to be 19 µM; in the assay on L1210 cells [1] (setting [6]), 20 µM.

Regarding `CCNCCCNCCCNCCCNCC` [DENSPM (1), reference compound], the IC50 in the assay with L1210 cells [1] (setting [3]) turned out to be 20 µM; with L1210 cells [1] (setting [4]) it was 2 µM.

Regarding `Cc1c(O)c(=O)ccn1C` [L1 (2), 1,2-dimethyl-3-hydroxypyridin-4-one, reference compound], the “intracellular concentration of compound” value with L1210 cells [2] is on record as ~ 1 µM. Besides, the IC50 with L1210 cells [1] (setting [5]) turned out to be 46 µM; with L1210 cells [1] (setting [6]) it was 55 µM.

Turning to `Cc1c(O)c(=O)ccn1CCCNCCCCNCCCN` [L1-SPM-conjugate (3), 1-(12-amino-4,9-diazadodecyl)-2-methyl-3-hydroxy-4(1H)-pyridinone], the “intracellular concentration of compound” value in the assay with L1210 cells [2] was 390 µM. Further, the IC50 with L1210 cells [1] (setting [5]) and in the assay on L1210 cells [1] (setting [6]) was 0.2 µM each time.
